Experimental data published in ChEMBL document CHEMBL1144146, “Antibacterial and antiandrogen flavonoids from Sophora flavescens” (1999).
In brackets after ≈: the same amount, converted by molar mass.

Assays:
[1] = Displacement of [3H]DHT from 5-alpha-dihydrotestosterone receptor at 100 ug/mL
[2] = Inhibition of testosterone-5-alpha-reductase at 200 ug/mL
[3] = system: Staphylococcus aureus; assay: Antimicrobial activity against Staphylococcus aureus after 48 hrs by agar plate dilution method; format: functional
How it was run: (§1)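 Strains cultured at 37 °C in soybean–casein digest broth; activity determined by agar plate dilution (described alongside broth microtiter dilution), read after 48 h incubation at 37 °C.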

[4] = system: Cutibacterium acnes; assay: Antimicrobial activity against Propionibacterium acnes after 48 hrs by agar plate dilution method; format: functional; how it was run: as §1
[5] = Inhibition of testosterone-5-alpha-reductase at 50 ug/mL
[6] = Inhibition of testosterone-5-alpha-reductase at 100 ug/mL
[7] = Displacement of [3H]DHT from 5-alpha-dihydrotestosterone receptor at 50 ug/mL
[8] = system: Staphylococcus epidermidis; assay: Antimicrobial activity against Staphylococcus epidermidis after 48 hrs by agar plate dilution method; format: functional; how it was run: as §1
[9] = system: Bacillus subtilis; assay: Antimicrobial activity against Bacillus subtilis after 48 hrs by agar plate dilution method; format: functional; how it was run: as §1
[10] = Displacement of [3H]DHT from 5-alpha-dihydrotestosterone receptor at 200 ug/mL

SMILES | Activity [1] | inhibition [2] | MIC [3] | MIC [4] | inhibition [5] | inhibition [6] | Activity [7] | MIC [8] | MIC [9] | Activity [10]
C=C(C)C(CC=C(C)C)Cc1c(O)cc(O)c2c1O[C@H](c1ccccc1O)CC2=O (some centres not stated) | 89.3% | 77.3% | 5 µg/mL (≈ 12.2 µM) | 10 µg/mL (≈ 24.5 µM) | 21.9% | 51.4% | 60.1% | 5 µg/mL (≈ 12.2 µM) | 2.5 µg/mL (≈ 6.12 µM) | 89.6%
C=C(C)C(CC=C(C)C)Cc1c(O)cc(OC)c2c1O[C@H](c1ccc(O)cc1O)[C@@H](O)C2=O (some centres not stated) | 81.4% | 85.1% |  |  | 14% | 50.9% | 60.2% |  |  | 84.2%
C=C(C)C(CCC(C)(C)O)Cc1c(O)cc(OC)c2c1O[C@H](c1ccc(O)cc1O)CC2=O (some centres not stated) | 27.9% | 11.9% |  |  | -1% | -0.2% | 15.5% |  |  | 65.8%
C=C(C)C(CC=C(C)C)Cc1c(O)cc(OC)c2c1O[C@H](c1ccc(O)cc1O)CC2=O (some centres not stated) [KURARINONE] | 89.2% | 93.8% | 2.5 µg/mL (≈ 5.7 µM) |  | 0.7% | 40.5% | 61.1% |  | 2.5 µg/mL (≈ 5.7 µM) | 88%
CC(C)=CCC(Cc1c(O)cc(O)c2c1O[C@H](c1ccc(O)cc1O)CC2=O)C(C)CO (some centres not stated) [KUSHENOL Q] | 82.4% | 88.5% | 5 µg/mL (≈ 11.3 µM) |  | 0.9% | 34.8% | 66.1% |  | 5 µg/mL (≈ 11.3 µM) | 92.7%
CC(C)=CCc1c(O)cc(O)c2c1O[C@H](c1ccccc1O)CC2=O [KUSHENOL S] | 47.7% | 37.4% | 5 µg/mL (≈ 14.7 µM) |  | 7.3% | 22.9% | 37.8% |  | 5 µg/mL (≈ 14.7 µM) | 70%
C=C(C)C(CC=C(C)C)Cc1c(O)cc(OC)c2c1O[C@H](c1ccc(O)cc1)CC2=O (some centres not stated) [KUSHENOL U] | 85.1% | 84.4% | 10 µg/mL (≈ 23.7 µM) | 10 µg/mL (≈ 23.7 µM) | 7.4% | 50.3% | 52.6% | 10 µg/mL (≈ 23.7 µM) | 10 µg/mL (≈ 23.7 µM) | 96.9%
C=C(C)C(CC=C(C)C)Cc1c(O)cc(O)c2c1O[C@H](c1ccc(O)cc1O)[C@@H](O)C2=O (some centres not stated) [KUSHENOL X] | 90.5% | 96.4% | 10 µg/mL (≈ 22.7 µM) |  | 30.9% | 84.5% | 68.9% |  | 10 µg/mL (≈ 22.7 µM) | 88.6%

The next lines start with the values.

Activity [1] | inhibition [2] | MIC [3] | MIC [4] | inhibition [5] | inhibition [6] | Activity [7] | MIC [8] | MIC [9] | Activity [10] | SMILES
85.8% | 94.2% | 2.5 µg/mL (≈ 5.89 µM) | 10 µg/mL (≈ 23.6 µM) | 51.4% | 86.4% | 80.3% | 10 µg/mL (≈ 23.6 µM) | 2.5 µg/mL (≈ 5.89 µM) | 90.1% | C=C(C)C(CC=C(C)C)Cc1c(O)cc(O)c2c1O[C@H](c1ccc(O)cc1O)CC2=O (some centres not stated)
58.9% | 94.7% | 2.5 µg/mL (≈ 5.52 µM) | 25 µg/mL (≈ 55.2 µM) | 34.1% | 79.3% | 73.7% | 10 µg/mL (≈ 22.1 µM) | 2.5 µg/mL (≈ 5.52 µM) | 58.4% | C=C(C)C(CC=C(C)C)Cc1c(O)cc(OC)c2c1O[C@H](c1ccc(O)cc1OC)CC2=O (some centres not stated)
75.4% | 82.2% |  |  | 3.5% | 41.3% | 43.9% |  |  | 83% | C=C(C)C(CCC(C)(C)O)Cc1c(O)cc(O)c2c1O[C@H](c1ccc(O)cc1O)CC2=O (some centres not stated)
84.9% | 95.4% |  |  | 3.2% | 54.8% | 35% |  |  | 89.2% | C=C(C)[C@H](CCC(C)(C)O)Cc1c(O)cc(O)c2c1O[C@H](c1ccccc1O)CC2=O
88.2% |  |  |  | 32.5% | 84.3% | 63.2% |  |  |  | CC1(C)C=Cc2c(ccc3c2OC[C@@H](c2ccc(O)cc2O)C3)O1
 |  | 10 µg/mL (≈ 25.9 µM) |  |  |  |  |  | 10 µg/mL (≈ 25.9 µM) |  | COc1cc(C2CC(=O)c3c(O)cc(O)c(CC=C(C)C)c3O2)c(O)cc1O (racemic) [KUSHENOL W]
67.5% | 73.5% | 5 µg/mL (≈ 11.8 µM) | 10 µg/mL (≈ 23.7 µM) | 4.1% | 23.6% | 27.3% | 5 µg/mL (≈ 11.8 µM) | 2.5 µg/mL (≈ 5.92 µM) | 82.4% | C=C(C)C(CC=C(C)C)Cc1c(O)cc(OC)c2c1O[C@H](c1ccccc1O)CC2=O (some centres not stated) [KUSHENOL R]
 |  | 10 µg/mL (≈ 25.9 µM) |  |  |  |  |  | 10 µg/mL (≈ 25.9 µM) |  | COc1cc([C@@H]2CC(=O)c3c(cc(O)c(CC=C(C)C)c3O)O2)c(O)cc1O [KUSHENOL V]
84.8% | 89.9% | 5 µg/mL (≈ 14 µM) |  | 25.3% | 80.5% | 74.2% |  | 2.5 µg/mL (≈ 7.02 µM) | 94.5% | CC(C)=CCc1c(O)cc(O)c2c1O[C@H](c1ccc(O)cc1O)CC2=O [LEACHIANONE G]
